Most compounds without a hit are left out; they make up all but 12% or so of the library.
PKD1 inh: blocks activity of human protein kinase D1; PKD1 kinase fluorescence polarization assay; inhibition, % (concentration not given with the values); hit rate 0.056% among 200,000
Arbovirus inh: arbovirus infection inhibition; inhibition, % at 10 µM; arbovirus infection cell-based antiviral screen; hit rate 0.37% among 200,000; in the data active = inhibition above about 30%
CHOP inh: CHOP inhibition in unfolded protein response; CHO-K1 CHOP-promoter luciferase, tunicamycin-induced, 15-18 h; inhibition, % at 10 µM; hit rate 3.8% among 220,000;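 active = compounds that reduced the stress-induced luciferase reporter signal by more than about 70% of percent inhibition, limit read from the data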;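 also: 0% = tunicamycin plus vehicle and 100% = wells without tunicamycin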
Rad51 HR inh: Rad51 (human) homologous recombination inhibition | Q06609 | hRad51 DNA strand exchange, fluorescence dequenching | inhibition, % at 10 µM | hit rate 0.085% among 200,000 | AID 1385;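 active = inhibition above 40% at the single screening dose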;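 also: 0% = DMSO control wells and 100% = blanks with heterologous ssDNA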
Target sequence (Q06609 whole entry, looked up): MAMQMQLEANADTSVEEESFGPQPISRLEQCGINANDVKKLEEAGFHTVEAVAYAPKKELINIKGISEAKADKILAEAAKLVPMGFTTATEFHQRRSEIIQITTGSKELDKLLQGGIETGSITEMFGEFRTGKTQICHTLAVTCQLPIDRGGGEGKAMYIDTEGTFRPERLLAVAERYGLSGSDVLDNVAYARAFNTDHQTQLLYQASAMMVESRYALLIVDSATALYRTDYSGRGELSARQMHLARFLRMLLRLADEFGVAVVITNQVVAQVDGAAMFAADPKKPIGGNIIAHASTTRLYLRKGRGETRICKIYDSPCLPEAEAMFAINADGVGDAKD
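material = hRad51 filaments on single-stranded DNA | reagent = Donor/quencher-labelled 47-bp dsDNA substrate | compound = 10 µM final, single point | schedule = strand-exchange reaction 15 min at room temperature | measured by = fluorescein emission 520 nm, excitation 485 nm | read-out basis = % inhibition versus plate control and blank means | benchmarks = plate controls and plate blanks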
Lmaj promast: inhibitors of Leishmania major promastigote growth | Leishmania major promastigotes, resazurin fluorescence viability | inhibition, % at 10 µM | hit rate 9% among 200,000;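 also: promastigotes grown with compound for 44 hours at 28 °C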
Wee1 degr inh: human Wee1 degradation inhibition, primary screen | HeLa Luc-Wee1K328M stability, luciferase luminescence; 100% = proteasome inhibitor MG132 effect | reporter increase, % at 5 µM | hit rate 1.2% among 220,000 | AID 1321;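 active = activation above the mean of all tested compounds plus 3 SD, set per screening run, cut at about 8.8% in these data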;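 also: cells exposed to compound for 20 h before luminescence read; 0% = DMSO alone and 100% = MG132 at 30 µM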
* marks the source's active call; other numbers are inactive results. Rule as the data show it, unless noted: active = inhibition above about 50%; inactive = the rest.

For O=c1[nH]oc2c1CCNC2 the results were CHOP inh -10.
CN1CCN(c2nc(N)c(Br)c(Cl)n2)CC1 was read as CHOP inh 15, Rad51 HR inh 3 and Wee1 degr inh 0.
`Cc1ccc(S(=O)(=O)N(C)CCCC(=O)N2CCN(c3ccccn3)CC2)cc1` gave PKD1 inh -4, Arbovirus inh 0, CHOP inh 10, Rad51 HR inh 3, Lmaj promast 90* and Wee1 degr inh -2.
CCN(CC)c1ccc(CNCCc2ccccc2F)cc1 was read as PKD1 inh -4, Arbovirus inh -12, CHOP inh 48, Rad51 HR inh 15, Lmaj promast 94* and Wee1 degr inh 1.
Screening CN(N=O)c1cc(O)ccc1O returned CHOP inh -12.
Screening CN1CCC(N(C)c2ncnc3ccc(Br)cc23)CC1 returned PKD1 inh -1, Arbovirus inh -4, CHOP inh 13, Rad51 HR inh 1, Lmaj promast 52* and Wee1 degr inh 0.
O=C(CNC(=O)c1ccc(Cl)cc1)Nc1ccc(Br)cc1C(=O)c1ccccc1 was read as PKD1 inh 0, Arbovirus inh 2, CHOP inh 4, Lmaj promast -11 and Wee1 degr inh 3.
O=C(Cn1cnc2sc3c(c2c1=O)CCCC3)NCCCC(=O)N1CCC2(CC1)OCCO2 was read as PKD1 inh -3, Arbovirus inh 0, CHOP inh 11, Rad51 HR inh 1, Lmaj promast -4 and Wee1 degr inh -1.
`CCC(=NCc1cccnc1)c1c(O)n(C2CCCCC2)c(=O)[nH]c1=O` gave PKD1 inh -3, Arbovirus inh -1, CHOP inh 2, Rad51 HR inh -2, Lmaj promast 14 and Wee1 degr inh 2.
`CN1C(=O)/C(=C\c2ccc(N3CCCCC3)o2)C(=O)NC1=S` gave PKD1 inh -5, Arbovirus inh 3, CHOP inh -12, Rad51 HR inh -137, Lmaj promast 7 and Wee1 degr inh 3.
CN1CCN2c3ccc(N)cc3CC3(C(=O)NC(=O)NC3=O)C2C1 (centres undefined) was read as CHOP inh 3, Rad51 HR inh 11 and Wee1 degr inh 2.
CC1CCC(C(C)C)C(OC(=O)Cn2c(COc3ccccc3)[n+](C)c3ccccc32)C1 (centres undefined) was read as CHOP inh 92*, Rad51 HR inh -6 and Wee1 degr inh -1.
For CCC(=NCc1ccco1)c1c(O)n(C2CCCCC2)c(=O)[nH]c1=O the results were PKD1 inh -18, Arbovirus inh 10, CHOP inh 44, Rad51 HR inh 3, Lmaj promast 60* and Wee1 degr inh -1.
For CCCNC(=O)N1[C@H]2CC[C@@H]1C(C(=O)OC)=C(c1cccc(OC)c1OC)C2 the results were Rad51 HR inh -3.
`Cc1ccc2c(c1)CC1(CN2C)C(=O)NC(=O)N(C(C)C)C1=O` (centres undefined) gave PKD1 inh -3, Arbovirus inh -7, CHOP inh 35, Rad51 HR inh -17, Lmaj promast 16 and Wee1 degr inh -1.
For O=C(c1ccc(N2CC3CC(C2)c2cccc(=O)n2C3)c([N+](=O)[O-])c1)N1CCCCC1 (centres undefined) the results were PKD1 inh -11, Arbovirus inh 2, CHOP inh 8, Rad51 HR inh -1, Lmaj promast 55* and Wee1 degr inh -4.
For CCc1ccccc1NC(=O)CNCc1ccccc1 the results were PKD1 inh -9, Arbovirus inh -4, CHOP inh 0, Rad51 HR inh 5, Lmaj promast -3 and Wee1 degr inh 0.
`CC(N)Cc1ccccc1Sc1ccc(O)cc1` (centres undefined) gave PKD1 inh 13, Arbovirus inh 0, CHOP inh 34, Lmaj promast 88* and Wee1 degr inh 5.
COc1ccccc1CCNC1CCCC(C)C1 (centres undefined) was read as PKD1 inh -10, Arbovirus inh -3, CHOP inh -26, Rad51 HR inh 22, Lmaj promast 10 and Wee1 degr inh 3.
`COc1cccc2c1O[C@H]1C(=O)CC[C@H]3CN(C)CCC231` (some centres undefined) gave Rad51 HR inh -11.
Screening COc1ccc(NC2=NCC(C)S2)cc1 (centres undefined) returned PKD1 inh -6, Arbovirus inh -5, CHOP inh 9, Rad51 HR inh 22, Lmaj promast 14 and Wee1 degr inh 2.
CCOc1cc(CNCCc2c[nH]c3ccccc23)cc(Cl)c1OC was read as PKD1 inh -1, Arbovirus inh -36, CHOP inh 89*, Rad51 HR inh -4, Lmaj promast 13 and Wee1 degr inh 2.
Cc1cc([N+](=O)[O-])c2ccccc2[n+]1[O-] was read as CHOP inh 104* and Wee1 degr inh 0.
`NC(C(=O)O)c1cc(=O)[nH]o1` (centres undefined) gave CHOP inh -22.
`CCC(C)N1C(=O)/C(=C\c2cc3c4c(c2)CCCN4CCC3)C(=O)NC1=S` (centres undefined) gave PKD1 inh 11, Arbovirus inh 2, CHOP inh -62, Lmaj promast 98* and Wee1 degr inh 0.
Screening CN1C(=O)C(=Cc2ccccc2Oc2ccc(Cl)cc2)C(=O)N(C)C1=O returned PKD1 inh -8, Arbovirus inh 3, CHOP inh 7, Rad51 HR inh 10, Lmaj promast 62* and Wee1 degr inh -1.
CC(C)CNC(=O)c1c(N)n(Cc2ccc3c(c2)OCO3)c2nc3ccccc3nc12 was read as PKD1 inh 0, Arbovirus inh -14, CHOP inh 85*, Rad51 HR inh -4, Lmaj promast 68* and Wee1 degr inh -1.
`CCCn1c(=O)c2[nH]c(C3CCCC3)nc2n(CCCOC(=O)c2ccc(S(=O)(=O)F)cc2)c1=O` gave CHOP inh 0.
`CCCCN1C(=O)/C(=C/c2ccc(N3CCCCCC3)cc2)C(=O)NC1=S` gave PKD1 inh -9, Arbovirus inh 10, CHOP inh 1, Rad51 HR inh -60, Lmaj promast 59* and Wee1 degr inh -1.
`CCN1CCN(c2ccc([N+](=O)[O-])cc2C=C2C(=O)NC(=O)NC2=O)CC1` gave PKD1 inh -4, Arbovirus inh 12, CHOP inh -23, Rad51 HR inh -2, Lmaj promast 60* and Wee1 degr inh 4.
Screening COc1ccccc1Sc1ccccc1CC(C)N (centres undefined) returned PKD1 inh -2, Arbovirus inh -22, CHOP inh 30, Rad51 HR inh 6, Lmaj promast 95* and Wee1 degr inh 0.
Screening COC(=O)C(O)(c1ccc(NC(=O)c2cccs2)c(C)c1)C(F)(F)F (centres undefined) returned CHOP inh -11, Rad51 HR inh -6 and Wee1 degr inh 2.
For Cc1ccc(CN(Cc2ccccc2)C(=S)NCC(=O)N2CCC3(CC2)OCCO3)o1 the results were PKD1 inh -1, Arbovirus inh 5, CHOP inh 20, Rad51 HR inh 6, Lmaj promast 12 and Wee1 degr inh 3.

Screening data deposited in PubChem by several laboratories.
